pEC50, pIC50: −log10 of the molar value. Active and inactive are the calls of the source. The calls are words filed in the database; no cut-off is given here.
Assays:
Cytomegalovirus [1] = assay: Antiviral activity against Cytomegalovirus AD-169 infected in HEL cells assessed as reduction of virus-induced cytopathogenicity; format: functional, organism-based; conditions: Human betaherpesvirus 5, AD-169, HEL
Cytomegalovirus [2] = assay: Antiviral activity against Cytomegalovirus Davis infected in HEL cells assessed as reduction of virus-induced cytopathogenicity; format: functional, organism-based; conditions: Human betaherpesvirus 5, Davis
[3] = Cytotoxicity against HEL cells assessed as alternation of cell morphology by microscopic analysis; format: cell-based; conditions: human
Human alphaherpesvirus 3 [4] = assay: Antiviral activity against Varicella-zoster virus expressing thymidine kinase infected in HEL cells assessed as reduction of virus-induced plaque formation; format: functional, organism-based; conditions: Human alphaherpesvirus 3, HEL
Procedure, shortened: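 Plaque-reduction assay in HEL cells. TK+ VZV strains were Oka and YS; TK- strains were 07-1 and YS-R. Virus input was 100 PFU, with graded compound concentrations. Plaques were counted once formation was complete in untreated infected controls. […] Two independent experiments were run.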

Human alphaherpesvirus 3 [5] = assay: Antiviral activity against thymidine kinase-deficient Varicella-zoster virus infected in HEL cells assessed as reduction of virus-induced plaque formation; format: functional, organism-based; conditions: Human alphaherpesvirus 3, HEL
Procedure, shortened: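 Plaque-reduction assay in HEL cells. TK+ VZV strains were Oka and YS; TK- strains were 07-1 and YS-R. Virus input was 100 PFU, with graded compound concentrations. Plaques were counted once formation was complete in untreated infected controls. Two independent experiments were run.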

L1210 = assay: Cytotoxicity against mouse L1210 cells assessed as inhibition of cell proliferation; format: functional, cell-based
CCRF-CEM = assay: Cytotoxicity against human CEM cells assessed as inhibition of cell proliferation; format: functional, cell-based
HeLa = assay: Cytotoxicity against human HeLa cells assessed as inhibition of cell proliferation; format: functional, cell-based
MDCK = assay: Cytotoxicity against MDCK cells assessed cell viability by MTS assay; format: cell-based, Canis lupus familiaris; conditions: dog
Procedure, shortened: (§1)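 Cells were exposed to a range of compound concentrations. Viability was measured by the colorimetric formazan-based MTS assay.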

[6] = Cytotoxicity against CRFK cells assessed cell viability by MTS assay; format: cell-based, Felis catus; conditions: cat; procedure, shortened: as §1
Human adenovirus 2 = assay: Antiviral activity against Human adenovirus 2 infected in HEL cells assessed as reduction of virus-induced cytopathogenicity; format: functional, organism-based
Procedure, shortened: (§2)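 Confluent monolayers were infected with 100 CCID50 of virus (1 CCID50 infects 50% of cultures) or 20 PFU. The cultures were then incubated with varying test compound concentrations. Cytopathicity was scored once it was complete in untreated infected controls.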

[7] = tested on: Vesicular stomatitis virus; assay: Antiviral activity against Vesicular stomatitis virus infected in human HeLa cells assessed as reduction of virus-induced cytopathogenicity; format: functional, organism-based
Procedure, shortened: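 Confluent Vero (Coxsackie B4) or HeLa (vesicular stomatitis virus) monolayers in 96-well plates were inoculated with 100 CCID50 virus or 20 PFU and incubated with varying compound concentrations. Cytopathicity was scored once complete in untreated infected controls. […] Two separate experiments were run.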

[8] = tested on: Respiratory syncytial virus; assay: Antiviral activity against Respiratory syncytial virus infected in human Hela cells assessed as reduction of virus-induced cytopathogenicity; format: functional, organism-based; procedure, shortened: as §2
Human respirovirus 3 = assay: Antiviral activity against Parainfluenza virus 3 infected in African green monkey Vero cells assessed as reduction of virus-induced cytopathogenicity; format: functional, organism-based; procedure, shortened: as §2
Reovirus sp. = assay: Antiviral activity against Reovirus infected in African green monkey Vero cells assessed as reduction of virus-induced cytopathogenicity; format: functional, organism-based; procedure, shortened: as §2
Sindbis virus = assay: Antiviral activity against Sindbis virus infected in African green monkey Vero cells assessed as reduction of virus-induced cytopathogenicity; format: functional, organism-based; procedure, shortened: as §2
Influenza A virus = assay: Antiviral activity against Influenza A virus (A/PR/8/34(H1N1)) infected in MDCK cells assessed as reduction of virus-induced cytopathogenicity; format: functional, organism-based; conditions: A/Puerto Rico/8/1934(H1N1)
Procedure, shortened: (§3)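 MDCK cells, grown confluent in 96-well plates, were infected with influenza A/PR/8 (H1N1), A/HK/7/87 (H3N2) or B/HK/5/72 at 100 CCID50 or 20 PFU and exposed to varying compound concentrations. Cytopathic effect was recorded when it reached completion in untreated virus controls. EC50 is the concentration that halves virus-induced cytopathicity.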

Influenza B virus = assay: Antiviral activity against Influenza B virus (B/HK/5/72) infected in MDCK cells assessed as reduction of virus-induced cytopathogenicity; format: functional, cell-based; conditions: B/Hong Kong/05/1972; procedure, shortened: as §3
Felid alphaherpesvirus 1 = assay: Antiviral activity against Feline herpesvirus infected in CRFK cells assessed as reduction of virus-induced cytopathogenicity; format: functional, organism-based; procedure, shortened: as §2
Feline coronavirus = assay: Antiviral activity against Feline coronavirus infected in CRFK cells assessed as reduction of virus-induced cytopathogenicity; format: functional, organism-based; procedure, shortened: as §2
Influenza A virus H3N2 = assay: Antiviral activity against Influenza A virus H3N2 infected in MDCK cells assessed as reduction of virus-induced cytopathogenicity; format: functional, organism-based; procedure, shortened: as §3

Row | Compound | pEC50 (Cytomegalovirus [1]) | pEC50 (Cytomegalovirus [2]) | MCC [3] [µM] | pEC50 (Human alphaherpesvirus 3 [4]) | pEC50 (Human alphaherpesvirus 3 [5]) | pIC50 (L1210) | pIC50 (CCRF-CEM) | pIC50 (HeLa) | CC50 (MDCK) [µM] | CC50 [6] [µM] | other results
1 | CCCN1C(=O)c2cccc3cc(NC(=O)[C@H]4C[C@@H](P(=O)(OCC)OCC)N(C)O4)cc(c23)C1=O (racemic) | 4.35 | 4.35 | > 100 | 4.70 | 4.42 | 4.12 | 4.33 | 4.15 | > 100 | > 100 | –
2 | CCCN1C(=O)c2cccc3cc(NC(=O)[C@@H]4C[C@@H](P(=O)(OCC)OCC)N(C)O4)cc(c23)C1=O (racemic) | < 4.70 | 4.35 | > 100 | 4.55 | 4.40 | 4.39 | 4.55 | 4.13 | 46.2 | – | –
3 | CCCCN1C(=O)c2cccc3cc(NC(=O)[C@H]4C[C@@H](P(=O)(OCC)OCC)N(C)O4)cc(c23)C1=O (racemic) | < 4.70 | < 4.70 | ≥ 100 | 4.70 | 4.42 | 4.55 | 4.72 | – | – | – | –
4 | CCCCN1C(=O)c2cccc3cc(NC(=O)[C@@H]4C[C@@H](P(=O)(OCC)OCC)N(C)O4)cc(c23)C1=O (racemic) | < 4.70 | < 4.70 | ≥ 100 | 4.55 | 4.40 | 4.07 | 4.60 | 4.11 | > 100 | > 100 | –
5 | CCOP(=O)(OCC)[C@@H]1C[C@H](C(=O)Nc2cc3c4c(cccc4c2)C(=O)N(CC(C)C)C3=O)ON1C (racemic) | 4.35 | 4.35 | > 100 | – | – | 4.14 | 4.59 | 4.31 | 51.8 | > 100 | –
6 | CCOP(=O)(OCC)[C@@H]1C[C@H](C(=O)Nc2cc3c4c(cccc4c2)C(=O)N(CCN(CC)CC)C3=O)ON1C (racemic) | 4.00 | ≤ 4.00 | > 100 | < 4.70 | 4.44 | 4.80 | 4.64 | 5.14 | – | > 100 | –
7 | CCOP(=O)(OCC)[C@@H]1C[C@@H](C(=O)Nc2cc3c4c(cccc4c2)C(=O)N(CCN(CC)CC)C3=O)ON1C (racemic) | 4.26 | 4.31 | ≥ 100 | < 4.70 | < 4.70 | 4.96 | 4.68 | 4.89 | > 100 | – | –
8 | CCOP(=O)(OCC)[C@@H]1C[C@@H](C(=O)Nc2cc3c4c(cccc4c2)C(=O)N(CC(C)C)C3=O)ON1C (relative stereo) | < 4.00 | < 4.00 | > 100 | < 4.00 | < 4.00 | 4.14 | 4.32 | 4.25 | > 100 | – | –
9 | CCOP(=O)(OCC)[C@@H]1C[C@@H](CN2C(=O)c3cccc4cc(N)cc(c34)C2=O)ON1C (relative stereo) | – | – | – | – | – | – | – | – | – | – | Activity (Human adenovirus 2): inactive; Activity [7]: inactive; Activity [8]: inactive; Activity (Human respirovirus 3): inactive; Activity (Reovirus sp.): inactive; Activity (Sindbis virus): inactive; Activity (Influenza A virus): inactive; Activity (Influenza B virus): inactive; Activity (Felid alphaherpesvirus 1): inactive; Activity (Feline coronavirus): inactive; Activity (Influenza A virus H3N2): inactive
10 | CCOP(=O)(OCC)[C@@H]1C[C@@H](CN2C(=O)c3cccc4cc(NC(C)=O)cc(c34)C2=O)ON1C (relative stereo) | – | – | – | – | – | – | – | – | – | – | Activity (Human adenovirus 2): inactive; Activity [7]: inactive; Activity [8]: inactive; Activity (Human respirovirus 3): inactive; Activity (Reovirus sp.): inactive; Activity (Sindbis virus): inactive; Activity (Influenza A virus): inactive; Activity (Influenza B virus): inactive; Activity (Felid alphaherpesvirus 1): inactive; Activity (Feline coronavirus): inactive; Activity (Influenza A virus H3N2): inactive
